Series [1] has as its target T1, 5-hydroxytryptamine receptor 1A (Homo sapiens) (UniProt P08908).
T1 sequence (whole entry): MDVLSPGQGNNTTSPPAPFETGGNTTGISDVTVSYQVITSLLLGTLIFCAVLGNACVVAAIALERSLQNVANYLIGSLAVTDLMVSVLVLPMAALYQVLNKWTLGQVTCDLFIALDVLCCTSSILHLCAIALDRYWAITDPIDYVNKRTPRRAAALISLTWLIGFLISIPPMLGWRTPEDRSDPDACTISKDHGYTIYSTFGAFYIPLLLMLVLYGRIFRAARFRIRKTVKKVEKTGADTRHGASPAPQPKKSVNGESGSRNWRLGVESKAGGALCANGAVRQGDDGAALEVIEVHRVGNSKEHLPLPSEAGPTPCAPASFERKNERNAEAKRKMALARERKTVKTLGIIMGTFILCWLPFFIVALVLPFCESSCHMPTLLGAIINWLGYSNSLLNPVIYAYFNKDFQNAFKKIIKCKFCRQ
Put plainly: Agonist activity at human 5-HT1A receptor expressed in CHO-K1 cells co-expressing Galpha16 assessed as increase in calcium mobilization measured for 30 secs by aequorin-derived luminescence assay relative to serotonin. The class given is functional, cell-based. On the technique in general: Calcium flux is commonly read through the fluorescence of an indicator in the cells.

The target of series [2] is T1, 5-hydroxytryptamine receptor 1A (Homo sapiens). The series can be described thus: (§1) Antagonist activity at human 5-HT1A receptor expressed in CHO-K1 cells co-expressing Galpha16 assessed as decrease in serotonin calcium mobilization preincubated for 25 mins followed by serotonin challenge measured for 30 secs by aequorin-derived luminescence assay. The class given is functional, cell-based.

For series [3], the target named is T2, 5-hydroxytryptamine receptor 1A (Homo sapiens, UniProt P08908).
T2 sequence (P08908 whole entry): T1 sequence (whole entry)
The series is described as §1. It counts as functional, cell-based.

For series [4], the target named is T1, 5-hydroxytryptamine receptor 1A (Homo sapiens). Put plainly: Antagonist activity at human 5-HT1A receptor expressed in CHO-K1 cells co-expressing Galpha16 assessed as decrease in serotonin-induced calcium mobilization preincubated for 25 mins followed by serotonin challenge measured for 30 secs by aequorin-derived luminescence assay relative to control. It counts as functional, cell-based.

Series [5] has as its target T3, D(2) dopamine receptor (Homo sapiens, UniProt P14416). Put plainly: Agonist activity at human D2 receptor expressed in CHO-K1 cells co-expressing Galphaqi5 assessed as increase apomorphine-induced calcium mobilization measured for 30 secs by aequorin-derived luminescence assay relative to apomorphine. It counts as functional, cell-based.
For series [6], the target named is 5-hydroxytryptamine receptor 2A (Homo sapiens, UniProt P28223). Put plainly: biochemical. The class given is cell-based, HEK293.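 Further: radioligand displacement of [3H]ketanserin binding at human 5-HT2A receptor in membranes from HEK293 cells, 60 min incubation, read by liquid scintillation counting.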
Series [7] addresses T3, D(2) dopamine receptor. Put plainly: Displacement of [3H]methylspiperonee from recombinant human D2 receptor expressed in HEK293 cell membranes at 10^-5 M after 60 mins by liquid scintillation counting method. A general note: Displacement assays read how much labelled ligand stays bound in the presence of the test substance.
In series [8] the target is T1, 5-hydroxytryptamine receptor 1A (Homo sapiens). Put plainly: Displacement of [3H]8-OH-DPAT from recombinant human 5-HT1A receptor expressed in HEK293 cell membranes at 10^-5 M after 60 mins by liquid scintillation counting method.
For series [9], the target named is T4, 5-hydroxytryptamine receptor 7 (Homo sapiens, UniProt P34969). Put plainly: Displacement of [3H]LSD from recombinant human 5-HT7 receptor expressed in CHO cell membranes at 10^-5 M after 60 mins by liquid scintillation counting method.
The test system of series [10] is Mus musculus. The series can be described thus: Antidepressant-like activity in Albino Swiss CD-1 mouse assessed as immobility time at 20 mg/kg, ip administered 30 mins prior to test measured for last 4 mins of 6 mins observation by forced swim test (reference value: 153.9 to 201.9 secs). The class given is functional.
The target of series [11] is T5, Alpha-1A adrenergic receptor (Homo sapiens) (UniProt P35348).
T5 sequence (whole entry): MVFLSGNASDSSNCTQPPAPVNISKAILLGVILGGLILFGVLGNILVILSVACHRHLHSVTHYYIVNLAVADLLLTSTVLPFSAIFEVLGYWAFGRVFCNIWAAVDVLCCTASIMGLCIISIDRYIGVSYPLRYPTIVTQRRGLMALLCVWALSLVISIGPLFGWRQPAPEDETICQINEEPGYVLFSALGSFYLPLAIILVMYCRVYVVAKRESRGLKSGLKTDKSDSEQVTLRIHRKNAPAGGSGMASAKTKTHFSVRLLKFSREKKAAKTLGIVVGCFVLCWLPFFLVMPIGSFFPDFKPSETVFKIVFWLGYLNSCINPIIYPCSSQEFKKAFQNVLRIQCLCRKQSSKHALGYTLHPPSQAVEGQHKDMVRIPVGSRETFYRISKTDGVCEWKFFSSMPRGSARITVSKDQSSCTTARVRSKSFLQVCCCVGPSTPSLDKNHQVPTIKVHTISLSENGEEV
Put plainly: Displacement of [3H]prazosin from recombinant human alpha1 adrenoceptor expressed in CHO cell membranes at 10^-5 M after 30 mins by liquid scintillation counting method.

Series [12] addresses 5-hydroxytryptamine receptor 6 (Homo sapiens, UniProt P50406). The series can be described thus: Displacement of [3H]LSD from recombinant human 5-HT6 receptor expressed in CHO cells cell membranes after 60 mins by liquid scintillation counting method.
Series [13] deals with Mus musculus. Put plainly: Antidepressant-like activity in Albino Swiss CD-1 mouse assessed as immobility time at 5 mg/kg, ip administered 30 mins prior to test measured for last 4 mins of 6 mins observation by forced swim test (reference value: 153.9 to 201.9 secs). It counts as functional.
Series [14] has as its system Mus musculus. The series can be described thus: Antidepressant-like activity in Albino Swiss CD-1 mouse assessed as immobility time at 10 mg/kg, ip administered 30 mins prior to test measured for last 4 mins of 6 mins observation by forced swim test (reference value: 153.9 to 201.9 secs). It counts as functional.
For series [15], the system named is Mus musculus. The series can be described thus: Anxiolytic-like activity in Albino Swiss CD-1 mouse assessed as increase in number of punished crossings at 10 mg/kg, ip administered for 30 mins prior to test measured for 1 min by four-plate test. It counts as functional, organism-based. The method, boiled down: (§2)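 Four-plate test in mice, i.p., 30 min before test; vehicle 0.9% NaCl; doses 1.25–10 mg/kg; number of punished crossings counted; mean ± SEM, n = 8–10 mice per group; ANOVA F statistics.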

Series [16] relates to Mus musculus. The series can be described thus: Toxicity in Albino Swiss CD-1 mouse assessed as effect on locomotory activity at 5 to 10 mg/kg, ip administered for 30 mins prior to test measured for 1 min. It counts as organism-based. Particulars: in vivo. The method, boiled down:
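Mice dosed i.p. 30 min before test; vehicle groups received 0.9% NaCl. Spontaneous locomotion scored as number of crossings during a 1-min session. Each dose compared with its own vehicle group by Student t-test; mean ± SEM, n = 8–10 mice per group.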

The target of series [17] is T4, 5-hydroxytryptamine receptor 7. Put plainly: Agonist activity at human 5-HT7 receptor expressed in CHO-K1 cells assessed as increase in serotonin-induced cAMP level after 1 hr by TR-FRET assay relative to serotonin. It counts as functional, cell-based. For orientation: Changes in cAMP serve as a functional read-out for many G protein-coupled receptors.
Series [18] shares this target. Put plainly: Antagonist activity at human 5-HT7 receptor expressed in CHO-K1 cells assessed as decrease in serotonin-induced cAMP level after 1 hr by TR-FRET assay relative to control. It counts as functional, cell-based.
Series [19] has the same target. The series can be described thus: Antagonist activity at human 5-HT7 receptor expressed in CHO-K1 cells assessed as decrease in serotonin-induced cAMP level after 1 hr by TR-FRET assay. It counts as functional, cell-based.
Series [20] deals with Mus musculus. Put plainly: Anxiolytic-like activity in Albino Swiss CD-1 mouse assessed as increase in number of punished crossings at 5 to 10 mg/kg, ip administered for 30 mins prior to test measured for 1 min by four-plate test. The class given is functional, organism-based. The method, boiled down:
as §2

Series [21] concerns the target T2, 5-hydroxytryptamine receptor 1A. Put plainly: Displacement of [3H]8-OH-DPAT from recombinant human 5-HT1A receptor expressed in HEK293 cell membranes after 60 mins by liquid scintillation counting method.
Series [22] concerns the target T3, D(2) dopamine receptor. The series can be described thus: Antagonist activity at human D2 receptor expressed in CHO-K1 cells co-expressing Galphaqi5 assessed as decrease in apomorphine-induced calcium mobilization preincubated for 30 mins followed by apomorphine challenge measured for 30 secs by aequorin-derived luminescence assay. It counts as functional, cell-based.

Series [23] relates to Mus musculus. The series can be described thus: Toxicity in Albino Swiss CD-1 mouse assessed as death at 30 mg/kg, ip. It counts as organism-based. Particulars: in vivo. The method, boiled down: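 Deaths counted in mice during maximal electroshock (MES) seizure testing after i.p. dosing, 6 mice per dose (3 or 1 at some top doses); recorded as number dead/number tested alongside protection and rotarod motor impairment (10 rpm); untreated control group included.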

Series [24] addresses T3, D(2) dopamine receptor. Put plainly: Displacement of [3H]methylspiperonee from recombinant human D2 receptor expressed in HEK293 cells cell membranes after 60 mins by liquid scintillation counting method.
The target of series [25] is T4, 5-hydroxytryptamine receptor 7. Put plainly: biochemical. It counts as cell-based, CHO.
For series [26], the target named is T6, Alpha-1A adrenergic receptor (Homo sapiens, UniProt P35348).
T6 sequence (P35348 whole entry): T5 sequence (whole entry)
Put plainly: Displacement of [3H]prazosin from recombinant human alpha1 adrenoceptor expressed in CHO cell membranes after 30 mins by liquid scintillation counting method.

SMILES strings stand for the structures. Calls of active or inactive are those of the source. The calls are words filed in the database; no cut-off is given here.

5-hydroxytryptamine receptor 2A, sequence (P28223 whole entry): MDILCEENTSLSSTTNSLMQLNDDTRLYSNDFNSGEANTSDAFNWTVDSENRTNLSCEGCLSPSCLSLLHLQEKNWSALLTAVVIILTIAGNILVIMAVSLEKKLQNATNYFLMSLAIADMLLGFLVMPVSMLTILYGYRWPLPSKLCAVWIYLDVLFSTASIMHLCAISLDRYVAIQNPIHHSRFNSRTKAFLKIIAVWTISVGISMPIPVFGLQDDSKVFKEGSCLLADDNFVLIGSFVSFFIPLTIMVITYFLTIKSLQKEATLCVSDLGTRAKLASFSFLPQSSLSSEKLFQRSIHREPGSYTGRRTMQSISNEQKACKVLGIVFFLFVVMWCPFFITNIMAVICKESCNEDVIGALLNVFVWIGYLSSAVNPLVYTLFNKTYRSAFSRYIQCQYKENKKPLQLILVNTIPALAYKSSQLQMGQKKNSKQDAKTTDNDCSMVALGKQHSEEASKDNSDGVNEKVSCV
T4 sequence (P34969 whole entry): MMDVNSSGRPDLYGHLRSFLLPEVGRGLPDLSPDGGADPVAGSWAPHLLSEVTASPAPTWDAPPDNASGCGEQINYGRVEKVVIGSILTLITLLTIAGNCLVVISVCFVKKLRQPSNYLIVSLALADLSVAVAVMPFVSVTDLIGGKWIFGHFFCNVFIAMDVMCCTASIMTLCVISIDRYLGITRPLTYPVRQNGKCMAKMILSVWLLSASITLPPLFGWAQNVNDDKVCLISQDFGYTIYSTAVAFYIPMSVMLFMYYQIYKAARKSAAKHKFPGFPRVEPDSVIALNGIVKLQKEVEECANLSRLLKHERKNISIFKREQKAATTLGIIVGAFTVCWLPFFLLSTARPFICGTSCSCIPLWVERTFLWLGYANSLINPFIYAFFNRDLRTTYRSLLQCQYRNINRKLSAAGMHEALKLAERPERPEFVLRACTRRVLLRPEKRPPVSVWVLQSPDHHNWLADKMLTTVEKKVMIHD
5-hydroxytryptamine receptor 6, sequence (P50406 whole entry): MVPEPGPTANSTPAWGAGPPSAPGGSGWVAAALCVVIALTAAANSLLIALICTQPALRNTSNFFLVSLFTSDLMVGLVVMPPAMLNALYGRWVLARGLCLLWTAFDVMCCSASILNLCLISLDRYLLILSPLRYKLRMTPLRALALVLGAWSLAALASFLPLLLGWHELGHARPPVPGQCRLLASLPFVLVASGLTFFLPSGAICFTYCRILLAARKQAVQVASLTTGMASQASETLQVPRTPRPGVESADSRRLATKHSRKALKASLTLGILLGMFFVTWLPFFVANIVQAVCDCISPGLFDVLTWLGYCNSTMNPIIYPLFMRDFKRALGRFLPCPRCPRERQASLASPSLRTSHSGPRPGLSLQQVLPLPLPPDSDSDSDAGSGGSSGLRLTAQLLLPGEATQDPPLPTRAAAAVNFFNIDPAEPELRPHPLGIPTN
T3 sequence (P14416 whole entry): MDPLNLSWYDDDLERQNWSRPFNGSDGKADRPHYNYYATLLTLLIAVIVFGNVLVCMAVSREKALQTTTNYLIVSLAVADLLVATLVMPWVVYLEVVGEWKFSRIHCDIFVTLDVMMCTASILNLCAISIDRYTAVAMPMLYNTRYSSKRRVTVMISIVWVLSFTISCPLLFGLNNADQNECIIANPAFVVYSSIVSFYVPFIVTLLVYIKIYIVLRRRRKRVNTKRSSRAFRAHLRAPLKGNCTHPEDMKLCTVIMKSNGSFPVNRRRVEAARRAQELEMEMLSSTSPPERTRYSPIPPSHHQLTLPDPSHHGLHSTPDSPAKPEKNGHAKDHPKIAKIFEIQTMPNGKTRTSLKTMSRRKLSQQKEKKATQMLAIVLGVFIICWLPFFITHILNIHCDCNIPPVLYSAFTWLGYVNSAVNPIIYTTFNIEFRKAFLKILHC

For orientation: Emax means the size of the effect at its maximum, as opposed to the concentration needed. By Kb is commonly meant the equilibrium dissociation constant of an antagonist, usually derived from a functional assay. For orientation: IC50 means the concentration that gives 50% inhibition. For the molecule `COc1ccccc1N1CCN(C[C@@H](C(=O)NC(C)(C)C)c2ccccc2)CC1`, the Emax in series [1] was 1%; in [4] it was 0%. The antagonist equilibrium constant (Kb) in series [2] was 6.6 nM. The IC50 in series [3] is 16.9 nM.

Turning to `CN(C)CCCN1c2ccccc2Sc2ccc(Cl)cc21`, the Emax in series [5] came out at 5%.

One may read the Ki as the dissociation constant of the complex between target and ligand, obtained from inhibition or displacement. For `Cc1cc(C)c(OCCOCCN2CCN(CCO)CC2)c(C)c1.Cl.Cl`, the inhibition constant (Ki) in [6] and in [12] was above 5000 nM in each case. Moreover, the inhibition result in series [7], in series [8], in [9] and in series [11] was “inactive” each time. Also, the figures for the Time in series [10], in series [13] and in series [14] were 197.3 s, 182.6 s and 198.1 s, respectively. The result in [15] was Active. In series [16], the Activity result was “Non-Toxic”.

For the molecule `CC1CCN(CC[C@H]2CCCN2S(=O)(=O)c2cccc(O)c2)CC1`, the Emax in series [17] and in series [18] was -1% each time.

For the molecule `COc1ccccc1N1CCN(CCCOc2ccc(C)cc2C)CC1.Cl`, the Emax was 0% in [17]; 5% in [18]; 5% in series [1]; 2% in series [5]; 2% in [4]. In addition, the half-maximal inhibitory concentration (IC50) in series [19] is 1050 nM; in series [22], 17.7 nM; in [3] it was 7.19 nM. Also, the antagonist equilibrium constant (Kb) amounted to 448 nM in series [19], 5.29 nM in [22] and 1.8 nM in series [2]. The inhibitory constant (Ki) in series [6] is 527 nM; in [21], 2 nM; in series [12], above 5000 nM; in series [24], 97 nM; in [25], 15 nM; in series [26], 11 nM. Moreover, the result in series [20] was inactive. The Time in [10] stood at 197.3 s; in series [13] it was 182.6 s; in series [14], 198.1 s. The Activity result in series [23] and in [16] was “Non-Toxic” throughout.

For `Cc1cc(C)c(OCCOCCN2CCN(Cc3ccccc3)CC2)c(C)c1.Cl.Cl`, the inhibitory constant (Ki) is 498 nM in series [6], above 5000 nM in series [12] and 3160 nM in [25]. In addition, the inhibition result in series [7], in series [8] and in series [11] was “inactive” each time. In addition, the Time in [10] stood at 157.5 s; in series [13] it was 176.5 s; in series [14] it was 182.4 s. Also, the result in [15] was Active. Further, the Activity result in [16] is “Non-Toxic”.

The values are drawn from ChEMBL document CHEMBL4190389, “Synthesis and activity of di- or trisubstituted N-(phenoxyalkyl)- or N-{2-[2-(phenoxy)ethoxy]ethyl}piperazine derivatives on the central nervous system” (Bioorg Med Chem Lett, 2018).
